Our source for the IC50 and Activity values is ChEMBL document CHEMBL1141857, “Lichen metabolites. 1. Inhibitory action against leukotriene B4 biosynthesis by a non-redox mechanism” (J Nat Prod, 1999).

Structures are written as SMILES.

The term IC50 denotes the concentration at which inhibition is half-maximal. A low value points to greater potency.

A short description of assay [1]: Inhibition of AAPH-induced lipid peroxidation in bovine brain phospholipid liposome. The assay is classed as functional, tissue-based, Bos taurus. The method in brief:
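Bovine brain phospholipid liposomes (1 mg/mL final) in 30 mM KH2PO4-KOH buffer, pH 7.4, with 10 mM AAPH and test compound at variable concentrations (acetone vehicle). Incubated 1 h at 37 °C with shaking. BHT, HCl and TBA then added; TBA-reactive material extracted into butanol and read at 532 nm against an MDA standard.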

Another assay deals with PMNL. The assay is described as follows: Inhibition of LTB4 biosynthesis in A-23187-stimulated bovine PMNL cells. The following applies: Bos taurus. The assay is classed as functional, cell-based. The method in brief: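 Bovine PMNL (10^7 cells/mL) preincubated with compound 15 min at 37 °C, then stimulated with Ca-ionophore. LTB4 and 5-HETE released after 10 min quantified by reversed-phase HPLC. Inhibition = (1 − test/control) × 100, test n = 3, control n = 6–8. IC50 interpolated from log concentration–response plot using ≥4 concentrations spanning 50%.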

In assay [2] the test system is Radical scavenging activity. The assay is described as follows: Antioxidant activity assessed as DPPH radical scavenging activity at equimolar amount of compound. It counts as functional. In a few lines:
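Test compound and DPPH mixed at equal concentrations (each […] as printed) in acetone–PBS 1:1 v/v. DPPH reduction followed spectrophotometrically at 516 nm. Reciprocal DPPH concentration plotted against time; second-order rate constant taken from slope, mean of n = 3–6.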
For orientation: DPPH is a stable violet radical that fades when it is reduced.

The nature of assay [3]: Prooxidant activity assessed as hydroxyl radical formation at 75 uM measured as malondialdehyde per mmol of deoxyribose by deoxyribose assay. The assay is classed as functional. In a few lines: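 Final mixture: 2 mM 2-deoxy-D-ribose, 0.1 mM FeCl3, 30 mM KH2PO4-KOH pH 7.4, 75 μM compound, acetonitrile vehicle controls; 2 h at 37 °C with shaking. TCA and TBA added, heated 100 °C 15 min, butanol-extracted, A532 read. Calibrated against MDA from tetraethoxypropane; reported as μmol MDA/mmol deoxyribose, n = 3.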

As to `CC(=O)C1=C(O)C=C2Oc3c(C(C)=O)c(O)c(C)c(O)c3[C@@]2(C)C1=O` [(+)-USNIC ACID], the IC50 was greater than 200 µM in assay [1] and 42 µM in the assay on PMNL. In addition, the Activity in assay [2] was less than 1 M⁻¹ s⁻¹; in assay [3], 1.47 µmol.

`O=C1c2c(O)cccc2Cc2cccc(O)c21` [ANTHRALIN] yielded an IC50 in assay [1] of 79 µM. The Activity in assay [2] amounted to 24.2 M⁻¹ s⁻¹.

As for `COC(=O)c1c(C)cc(OC(=O)c2c(C)cc(O)c(C=O)c2O)c(C)c1O` [ATRANORIN], the IC50 in assay [1] was greater than 200 µM; with PMNL it was 6 µM. The values for the Activity in assay [2] and in assay [3] were 11.5 M⁻¹ s⁻¹ and 0 µmol, respectively.

In the case of `COC(=O)c1c(C)cc(O)c(C)c1O` [ATRARIC ACID], the half-inhibitory concentration (IC50) in assay [1] was greater than 200 µM; in the assay on PMNL it was greater than 60 µM. Further, the Activity in assay [2] was found to be 5.95 M⁻¹ s⁻¹; in assay [3], 1.43 µmol.

Consider `COc1cc(C)c(C(=O)Oc2cc(C)c(C(=O)O)c(O)c2C)c(OC)c1C` [DIFFRACTAIC ACID], for which the concentration for half-maximal inhibition (IC50) in assay [1] is greater than 200 µM; in the assay on PMNL it was 8 µM. Moreover, the Activity in assay [2] is less than 1 M⁻¹ s⁻¹; in assay [3], 0.12 µmol.

On to `CCOC(=O)c1c(C)cc(O)c(C=O)c1O` [ETHYL HEMATOMMATE], for which the half-inhibitory concentration (IC50) in assay [1] was greater than 200 µM; in the assay on PMNL, 40 µM. In addition, the figures for the Activity in assay [2] and in assay [3] were 12.2 M⁻¹ s⁻¹ and 0.3 µmol, respectively.

`Cc1cc(OC(=O)c2c(C)cc(OC(=O)c3c(C)cc(O)cc3O)cc2O)cc(O)c1C(=O)O` [GYROPHORIC ACID]: the IC50 in assay [1] is greater than 200 µM; in the assay with PMNL, greater than 60 µM. The Activity in assay [2] was found to be 3.63 M⁻¹ s⁻¹; in assay [3], 0.12 µmol.

Consider `CC(Cc1ccc(O)c(O)c1)C(C)Cc1ccc(O)c(O)c1` (centres undefined) [NORDIHYDROGUAIARETIC ACID], for which the values for the half-inhibitory concentration (IC50) (in assay [1]; in the assay on PMNL) were 2 µM and 0.4 µM, respectively. The Activity was greater than 100 M⁻¹ s⁻¹ in assay [2] and 0.23 µmol in assay [3].

In the case of `C=C1C(=O)O[C@@H](CCCCCCCCCCCCC)[C@@H]1C(=O)O` [PROTOLICHESTERINIC ACID], the IC50 was greater than 200 µM in assay [1] and 9 µM in the assay with PMNL. Besides, the Activity in assay [2] was less than 1 M⁻¹ s⁻¹; in assay [3], 0.08 µmol.
